From ChEMBL document CHEMBL3286203, “Reactive oxygen species (ROS) inducible DNA cross-linking agents and their effect on cancer cells and normal lymphocytes” (J Med Chem, 2014)
Active and inactive are the calls of the source. The rule behind the calls is not given here.

How the values were obtained:
IGROV-1 = experiment: Cytotoxicity against human IGROV1 cells after 48 hrs by SRB assay; assay type: functional; details: IGROV-1, 48 h
Method in brief: (§1)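 GI50 was determined in the NCI Developmental Therapeutics Program in vitro 60-line cancer screen. Tumour lines were maintained in RPMI 1640 containing 5% FBS and 2 mM L-glutamine. Cells were inoculated at 5000–40 000 cells/well according to each line's doubling time before drug exposure.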

[1] = (§2) Induction of apoptosis in human CLL cells after 24 hrs by Annexin/propidium iodide staining-based assay; assay type: functional, cell-based
Method in brief: (§3)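 Primary CLL lymphocytes, Ficoll-Hypaque isolated from patient peripheral blood. Held fresh in RPMI 1640 with 10% autologous plasma. Dose–response over 24 h (n = 3). Apoptosis by annexin V–FITC/PI double staining and flow cytometry; IC50 derived from the dose–response.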

CLL [2] = experiment: as §2; assay type: functional, cell-based; method in brief: as §3
[3] = Induction of [32P]-labeled 49-mer oligonucleotide duplex DNA 12 interstrand cross-linking (unknown origin) at purine nucleotide site using compound radiolabeled at 5' of 12a in phosphate buffer at pH 7 at 90 degC after 30 mins by PAGE
Method in brief: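 Cross-linked duplex, with strand 12a 32P-labelled at the 5′ end, heated at 90 °C either in phosphate buffer pH 7.0 or in 1.0 M piperidine. Cleavage sites were assigned by denaturing PAGE against G + A sequencing and Fe·EDTA markers.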

NCI-H522 = experiment: Cytotoxicity against human NCI-H522 cells after 48 hrs by SRB assay; assay type: functional; details: NCI-H522, 48 h
Method in brief: (§4)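 GI50 from the NCI Developmental Therapeutics Program in vitro human tumor cell screen. Cell lines were maintained in RPMI 1640 with 5% fetal bovine serum and 2 mM L-glutamine. They were seeded at 5000–40 000 cells/well, depending on each line's doubling time, then exposed to drug for 48 h at 37 °C, 5% CO2.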

CLL [4] = experiment: Induction of apoptosis in human CLL cells at 10 uM by Annexin/propidium iodide staining-based assay; assay type: functional, cell-based; details: TDE = time-dependent effect
[5] = Induction of apoptosis in human CLL cells at 10 uM after 24 hrs by Annexin/propidium iodide staining-based assay (reference value: 95%); assay type: functional
[6] = Cytotoxicity against human OVCAR4 cells after 48 hrs by SRB assay; assay type: functional; details: OVCAR-4, 48 h; method in brief: as §4
CAKI-1 = experiment: Cytotoxicity against human Caki1 cells after 48 hrs by SRB assay; assay type: functional; details: CAKI-1, 48 h; method in brief: as §1
CLL [7] = experiment: Induction of ROS generation in human CLL cells at 10 uM after 24 hrs by DCDFA assay in presence of NAC; assay type: functional, cell-based
Method in brief: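 Primary CLL cells given compound (10 μM) with or without N-acetyl cysteine ([…]) for 24 h. Global ROS measured by DCFDA staining and flow histograms; n = 8 patient samples.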

CLL [8] = experiment: Induction of apoptosis in human CLL cells at 10 uM after 24 hrs by DCDFA assay in presence of NAC; assay type: functional, cell-based
A549 = experiment: Cytotoxicity against human A549 cells after 48 hrs by SRB assay; assay type: functional; details: A549, 48 h; method in brief: as §1
SK-OV-3 = experiment: Cytotoxicity against human SKOV3 cells after 48 hrs by SRB assay; assay type: functional; details: SK-OV-3, 48 h; method in brief: as §4
[9] = Drug level in phosphate buffer treated with 40 mM N,N-Bis(2-chloroethyl)-4-(4,4,5,5-tetramethyl-1,3,2-dioxaborolan-2-yl)aniline after 30 mins by 1H-NMR analysis in presence of H2O2; assay type: physicochemical; details: 0.5 h
Method in brief: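 1H NMR of the boronate mustard (40 mM) with H2O2 (60 mM), 30 min after H2O2 addition. Solvent was 400 mM phosphate buffer pH 8 (50 μL) in DMSO-d6 (450 μL). Read-out is conversion to the activated product.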

NCI-H226 = experiment: Cytotoxicity against human NCI-H226 cells after 48 hrs by SRB assay; assay type: functional; details: NCI-H226, 48 h; method in brief: as §4
RPMI-8226 = experiment: Cytotoxicity against human RPMI8226 cells after 48 hrs by SRB assay; assay type: functional; details: RPMI-8226, 48 h; method in brief: as §4
[10] = Induction of apoptosis in human CLL cells at 10 uM after 48 hrs by Annexin/propidium iodide staining-based assay (reference value: 91%); assay type: functional
SN12C = experiment: Cytotoxicity against human SN12C cells after 48 hrs by SRB assay; assay type: functional; method in brief: as §4
[11] = Cytotoxicity against human NCI-ADR-RES cells after 48 hrs by SRB assay; assay type: functional; method in brief: as §4
SF-268 = experiment: Cytotoxicity against human SF268 cells after 48 hrs by SRB assay; assay type: functional; details: SF-268, 48 h; method in brief: as §4
KM12 = experiment: Cytotoxicity against human KM12 cells after 48 hrs by SRB assay; assay type: functional; details: KM12, 48 h; method in brief: as §1
[12] = Cytotoxicity against human OVCAR5 cells after 48 hrs by SRB assay; assay type: functional; details: OVCAR-5, 48 h; method in brief: as §4
SNB-75 = experiment: Cytotoxicity against human SNB75 cells after 48 hrs by SRB assay; assay type: functional; details: SNB-75, 48 h
Method in brief: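 GI50 from the NCI-60 DTP human tumour line screen. Lines grown in RPMI 1640 with 5% fetal bovine serum and 2 mM L-glutamine, plated at 5000–40 000 cells/well according to doubling time. Incubated 48 h at 37 °C, 5% CO2.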

LOX IMVI = experiment: Cytotoxicity against human LOXIMVI cells after 48 hrs by SRB assay; assay type: functional; method in brief: as §1
[13] = Induction of [32P]-labeled 49-mer oligonucleotide duplex DNA 12 interstrand cross-linking (unknown origin) at purine nucleotide site using compound radiolabeled at 3' of 12a in phosphate buffer at pH 7 at 90 degC after 30 mins by PAGE
[14] = Cytotoxicity against human Hs578T cells after 48 hrs by SRB assay; assay type: functional; details: Hs-578T; method in brief: as §1
[15] = Induction of apoptosis in human lymphocytes at 10 uM after 24 to 48 hrs by Annexin/propidium iodide staining-based assay; assay type: cell-based; details: lymphocyte
COLO 205 = experiment: Cytotoxicity against human COLO205 cells after 48 hrs by SRB assay; assay type: functional; details: COLO 205, 48 h; method in brief: as §1
[16] = Induction of [32P]-labeled 49-mer oligonucleotide duplex DNA 12 with GNC sequence at terminus (unknown origin) interstrand cross-linking at 1 mM after 16 hrs by PAGE in presence of O2-
[17] = Induction of [32P]-labeled 49-mer oligonucleotide duplex DNA 12 with GNC sequence at terminus (unknown origin) interstrand cross-linking at 1 mM after 16 hrs by PAGE in presence of OCL-
[18] = Induction of [32P]-labeled 49-mer oligonucleotide duplex DNA 12 with GNC sequence at terminus (unknown origin) interstrand cross-linking at 1 mM after 16 hrs by PAGE in presence of TBHP
[19] = Induction of [32P]-labeled 49-mer oligonucleotide duplex DNA 12' with GNC sequence in middle (unknown origin) interstrand cross-linking at 1 mM after 12 hrs by PAGE in presence of H2O2
[20] = 1-Octanol-PBS partition coefficient, log P of the compound; assay type: physicochemical

| Structure (SMILES) | GI50 (IGROV-1) [µM] | IC50 [1] [µM] | Activity [3] | GI50 (NCI-H522) [µM] | GI50 [6] [µM] | GI50 (CAKI-1) [µM] | GI50 (A549) [µM] | GI50 (SK-OV-3) [µM] | GI50 (NCI-H226) [µM] | GI50 (RPMI-8226) [µM] | GI50 (SN12C) [µM] | GI50 [11] [µM] | GI50 (SF-268) [µM] | GI50 (KM12) [µM] | GI50 [12] [µM] | GI50 (SNB-75) [µM] | GI50 (LOX IMVI) [µM] | Activity [13] | GI50 [14] [µM] | GI50 (COLO 205) [µM] | also measured |
| --- | --- | --- | --- | --- | --- | --- | --- | --- | --- | --- | --- | --- | --- | --- | --- | --- | --- | --- | --- | --- | --- |
| CC1(C)OB(c2ccc(N(CCCl)CCBr)cc2)OC1(C)C | 19.1 | 10.8 | Active | 11.7 | 14.4 | 3.52 | 4.88 | 9.25 | 11.9 | 19.4 | 4.45 | 6.69 | 4.9 | 31.3 | 25.9 | 10.7 | 6.6 | Active | 27.4 | 11.4 | Activity (CLL [2]): Dose-dependent effect; Activity (CLL [4]): tde; Activity [5]: 90%; Activity (CLL [7]): inactive; Activity (CLL [8]): inactive; Drug metabolism [9]: metabolite_detected; Activity [10]: 81%; Activity [15]: Toxic |
| CC1(C)OB(c2ccc(N(CCCl)CCOS(C)(=O)=O)cc2)OC1(C)C | 13.6 | – | Active | 5.99 | 13.9 | 3.1 | 4.98 | 8.96 | 10.4 | 14.7 | 4.4 | 6.52 | 5.39 | 25.8 | 22.9 | 5.85 | 4.72 | Active | 24.1 | 11 | Activity [16]: 5%; Activity [17]: 0.9%; Activity [18]: 1% |
| CC1(C)OB(c2ccc(N(CCCl)CCCl)cc2)OC1(C)C | 15.6 | 9.26 | Active | 6.59 | 17.4 | 2.78 | 2.69 | 8.03 | 12.9 | 10.9 | 4.11 | 5.33 | 4.61 | 14.9 | 21.6 | 7.98 | 5.17 | Active | 26.2 | 11.6 | Activity (CLL [2]): Dose-dependent effect; Activity (CLL [4]): tde; Activity [5]: 93%; Activity [16]: 5%; Activity [19]: 27%; Activity [10]: 83%; Activity [17]: 0.9%; Activity [15]: Toxic; logP [20]: 2.8; Activity [18]: 1% |
| CC1(C)OB(c2ccc(N(CCBr)CCOS(C)(=O)=O)cc2)OC1(C)C | – | – | Active | – | – | – | – | – | – | – | – | – | – | – | – | – | – | Active | – | – | – |
| CC1(C)OB(c2ccc(N(CCBr)CCBr)cc2)OC1(C)C | – | – | Active | – | – | – | – | – | – | – | – | – | – | – | – | – | – | Active | – | – | Activity [19]: 35% |
